Results gathered from unrelated publications.
FGFR2: Fibroblast growth factor receptor 2 (FGFR2, Homo sapiens, UniProt P21802)
FGFR2 N549H: Fibroblast growth factor receptor 2 (FGFR2, Homo sapiens, UniProt P21802, N549H)

O=C(CSc1nc2nccnc2c(=O)n1CCc1ccccc1)Nc1nccs1 has an inhibition of 3% (FGFR2; enzyme activity, inhibitor; 10 µM).
CNC(=O)c1cc2c(Oc3ccc(NC(=O)C4(C(=O)Nc5ccc(F)cc5)CC4)cc3)ccnc2cc1OC has an inhibition of 95% (FGFR2 N549H; enzyme activity, inhibitor, radiometric; 1 µM).
CSc1nc(C)c(-c2ccnc(Nc3ccc(N4CCOCC4)cc3)c2)[nH]1 has an inhibition of 44.9% (FGFR2; cell-free assay, inhibitor; 10 µM).
CNC(=O)c1cc(Oc2ccc(NC(=O)Nc3ccc(Cl)c(C(F)(F)F)c3)cc2)ccn1 gave an inhibition of 100% (FGFR2 N549H; cell-free assay; 10 µM).
The inhibition of CS(=O)(=O)Nc1cccc(-c2csc(NC(=O)CSc3nc4nccnc4c(=O)n3CCc3ccccc3)n2)c1 is reported as -2% (FGFR2; enzyme activity, inhibitor; 10 µM).
CN(C)C1CCN(CC#Cc2nn(C3CCCC3)c3nc(NCc4ccccc4)ncc23)C1 (stereo not drawn) gave an inhibition of 46% (FGFR2; enzyme activity, inhibitor, FRET; 10 µM).
COc1cc2nccc(Oc3ccc(NC(=O)c4c5n(n(-c6ccc(F)cc6)c4=O)CCCC5)cc3)c2cc1OC has an inhibition of 0% (FGFR2; enzyme activity, inhibitor; 0.1 µM).
For C=CC(=O)Nc1cc(Nc2nccc(Nc3cc(Cl)c(F)cc3C(C)(C)O)n2)c(OC)cc1N1CC[C@@H](N(C)C)C1, the inhibition was 10% (FGFR2; enzyme activity, inhibitor; 1 µM).
For COc1cc2ncnc(Nc3ccc(Oc4ccccc4)cc3C)c2cc1OC, the inhibition was 8% (FGFR2; enzyme activity, inhibitor; 1 µM).
Cc1ccc(Nc2nccc(N(C)c3ccc4c(C)n(C)nc4c3)n2)cc1S(N)(=O)=O gave an inhibition of 96% (FGFR2 N549H; cell-free assay; 10 µM).
With CNc1cccc2cc(C(=O)Nc3ccc(C(=O)O)cc3)c(=O)[nH]c12 the inhibition was 2.8% (FGFR2 N549H; enzyme activity, inhibitor; 10 µM).
CC/C(=N\NC(=O)NCc1cccc(O)c1)c1ccc(O)c(C)c1O gave an inhibition of 7.7% (FGFR2; enzyme activity, inhibitor; 0.1 µM).
CCCS(=O)(=O)Nc1ccc(F)c(C(=O)c2c[nH]c3ncc(-c4ccc(Cl)cc4)cc23)c1F gave an inhibition of less than 10% (FGFR2; enzyme activity, inhibitor; 1 µM).
COc1cc2ncnc(Nc3ccc(Oc4ccccc4)c(C)c3C)c2cc1OC gave an inhibition of 3% (FGFR2; enzyme activity, inhibitor; 1 µM).
The inhibition of CCN(CC)CCNC(=O)c1c(C)[nH]c(/C=C2\C(=O)Nc3ccc(F)cc32)c1C is reported as 95% (FGFR2 N549H; cell-free assay; 10 µM).
